Experimental data published in ChEMBL document CHEMBL2157880, “Synthesis, antimycobacterial and antibacterial activity of ciprofloxacin derivatives containing a N-substituted benzyl moiety” (2012).
Values after ≈ are worked out from the molar mass of the structure shown.

Experiments:
Type in all cases: functional
Enterococcus faecium [1] = assay: Antibacterial activity against Enterococcus faecium 10-6 after 18 to 24 hrs by NCCLS method
Procedure, shortened: (§1)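 Standard NCCLS (M100-S11) MIC testing against Gram-positive and Gram-negative strains. Plates were incubated at 35 °C for 18–24 h. The MIC was read as the lowest concentration giving complete inhibition of visible bacterial growth.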

Klebsiella pneumoniae [2] = assay: Antibacterial activity against Klebsiella pneumoniae 10-3 after 18 to 24 hrs by NCCLS method; procedure, shortened: as §1
Staphylococcus aureus [3] = assay: Antibacterial activity against methicillin-resistant Staphylococcus aureus 10-13 after 18 to 24 hrs by NCCLS method
Procedure, shortened: (§2)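 Incubated at 35 °C for 18–24 h under NCCLS (M100-S11) standards. MIC was read as the lowest concentration giving complete inhibition of visible bacterial growth.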

Staphylococcus aureus [4] = assay: Antibacterial activity against methicillin-sensitive Staphylococcus aureus 10-13 after 18 to 24 hrs by NCCLS method; procedure, shortened: as §1
Escherichia coli [5] = assay: Antibacterial activity against extended spectrum beta-lactamases producing Escherichia coli 10-2 after 18 to 24 hrs by NCCLS method; procedure, shortened: as §1
[6] = system: Staphylococcus epidermidis; assay: Antibacterial activity against methicillin-resistant Staphylococcus epidermidis 10-10 after 18 to 24 hrs by NCCLS method; procedure, shortened: as §2
Escherichia coli [7] = assay: Antibacterial activity against extended spectrum beta-lactamases producing Escherichia coli 10-3 after 18 to 24 hrs by NCCLS method; procedure, shortened: as §1
Klebsiella pneumoniae [8] = assay: Antibacterial activity against Klebsiella pneumoniae 10-4 after 18 to 24 hrs by NCCLS method; procedure, shortened: as §1
[9] = system: Staphylococcus epidermidis; assay: Antibacterial activity against methicillin-resistant Staphylococcus epidermidis 10-13 after 18 to 24 hrs by NCCLS method; procedure, shortened: as §2
Enterococcus faecalis [10] = assay: Antibacterial activity against Enterococcus faecalis 10-7 after 18 to 24 hrs by NCCLS method; procedure, shortened: as §1
Enterococcus faecium [11] = assay: Antibacterial activity against Enterococcus faecium 10-9 after 18 to 24 hrs by NCCLS method; procedure, shortened: as §1
Streptococcus pneumoniae [12] = assay: Antibacterial activity against Streptococcus pneumoniae 10-6 after 18 to 24 hrs by NCCLS method; procedure, shortened: as §1
Pseudomonas aeruginosa [13] = assay: Antibacterial activity against Pseudomonas aeruginosa 10-12 after 18 to 24 hrs by NCCLS method; procedure, shortened: as §1
Pseudomonas aeruginosa [14] = assay: Antibacterial activity against Pseudomonas aeruginosa 10-5 after 18 to 24 hrs by NCCLS method; procedure, shortened: as §1
Enterococcus faecalis [15] = assay: Antibacterial activity against Enterococcus faecalis 10-6 after 18 to 24 hrs by NCCLS method; procedure, shortened: as §1
Escherichia coli [16] = assay: Antibacterial activity against Escherichia coli 10-2 after 18 to 24 hrs by NCCLS method; procedure, shortened: as §1
Streptococcus pneumoniae [17] = assay: Antibacterial activity against Streptococcus pneumoniae 10-1 after 18 to 24 hrs by NCCLS method; procedure, shortened: as §1
Pseudomonas aeruginosa [18] = assay: Antibacterial activity against Pseudomonas aeruginosa 10-18 after 18 to 24 hrs by NCCLS method; procedure, shortened: as §1
Staphylococcus aureus [19] = assay: Antibacterial activity against methicillin-sensitive Staphylococcus aureus 10-14 after 18 to 24 hrs by NCCLS method; procedure, shortened: as §1
[20] = system: Staphylococcus epidermidis; assay: Antibacterial activity against methicillin-sensitive Staphylococcus epidermidis 10-11 after 18 to 24 hrs by NCCLS method; procedure, shortened: as §1
[21] = system: Staphylococcus epidermidis; assay: Antibacterial activity against methicillin-sensitive Staphylococcus epidermidis 10-15 after 18 to 24 hrs by NCCLS method; procedure, shortened: as §2
Escherichia coli [22] = assay: Antibacterial activity against Escherichia coli ATCC 25922 after 18 to 24 hrs by NCCLS method; procedure, shortened: as §1
Pseudomonas aeruginosa [23] = assay: Antibacterial activity against Pseudomonas aeruginosa 10-20 after 18 to 24 hrs by NCCLS method; procedure, shortened: as §1
Escherichia coli [24] = assay: Antibacterial activity against Escherichia coli 10-1 after 18 to 24 hrs by NCCLS method; procedure, shortened: as §1
Escherichia coli [25] = assay: Antibacterial activity against extended spectrum beta-lactamases producing Escherichia coli 10-4 after 18 to 24 hrs by NCCLS method; procedure, shortened: as §1
Staphylococcus aureus [26] = assay: Antibacterial activity against methicillin-resistant Staphylococcus aureus 10-11 after 18 to 24 hrs by NCCLS method; procedure, shortened: as §2
[27] = system: Mycobacterium tuberculosis; assay: Antimycobacterial activity against Mycobacterium tuberculosis H37Rv ATCC 27294 by microplate alamar blue assay
Procedure, shortened: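 Microplate Alamar Blue fluorescence assay on strain H37Rv ATCC 27294. MIC was the lowest concentration cutting fluorescence by ≥90% against the mean of replicate bacterium-only controls.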

Pseudomonas aeruginosa [28] = assay: Antibacterial activity against Pseudomonas aeruginosa 10-9 after 18 to 24 hrs by NCCLS method; procedure, shortened: as §1
Pseudomonas aeruginosa [29] = assay: Antibacterial activity against Pseudomonas aeruginosa 10-15 after 18 to 24 hrs by NCCLS method; procedure, shortened: as §1
Staphylococcus aureus [30] = assay: Antibacterial activity against methicillin-sensitive Staphylococcus aureus 10-11 after 18 to 24 hrs by NCCLS method; procedure, shortened: as §1
Staphylococcus aureus [31] = assay: Antibacterial activity against Staphylococcus aureus ATCC 2592 after 18 to 24 hrs by NCCLS method; procedure, shortened: as §1
Escherichia coli [32] = assay: Antibacterial activity against Escherichia coli 10-3 after 18 to 24 hrs by NCCLS method; procedure, shortened: as §1
Klebsiella pneumoniae [33] = assay: Antibacterial activity against extended spectrum beta-lactamases producing Klebsiella pneumoniae 10-1 after 18 to 24 hrs by NCCLS method; procedure, shortened: as §1
Klebsiella pneumoniae [34] = assay: Antibacterial activity against Klebsiella pneumoniae 10-2 after 18 to 24 hrs by NCCLS method; procedure, shortened: as §1
Klebsiella pneumoniae [35] = assay: Antibacterial activity against extended spectrum beta-lactamases producing Klebsiella pneumoniae 10-2 after 18 to 24 hrs by NCCLS method; procedure, shortened: as §1
Staphylococcus aureus [36] = assay: Antibacterial activity against methicillin-resistant Staphylococcus aureus 10-15 after 18 to 24 hrs by NCCLS method; procedure, shortened: as §2
Klebsiella pneumoniae [37] = assay: Antibacterial activity against extended spectrum beta-lactamases producing Klebsiella pneumoniae 10-3 after 18 to 24 hrs by NCCLS method; procedure, shortened: as §1
Enterococcus faecalis [38] = assay: Antibacterial activity against Enterococcus faecalis 10-5 after 18 to 24 hrs by NCCLS method; procedure, shortened: as §1

SMILES	MIC (Enterococcus faecium [1]) [µg/mL]	MIC (Klebsiella pneumoniae [2]) [µg/mL]	MIC (Staphylococcus aureus [3]) [µg/mL]	MIC (Staphylococcus aureus [4]) [µg/mL]	MIC (Escherichia coli [5]) [µg/mL]	MIC [6] [µg/mL]	MIC (Escherichia coli [7]) [µg/mL]	MIC (Klebsiella pneumoniae [8]) [µg/mL]	MIC [9] [µg/mL]	MIC (Enterococcus faecalis [10]) [µg/mL]	MIC (Enterococcus faecium [11]) [µg/mL]	MIC (Streptococcus pneumoniae [12]) [µg/mL]	MIC (Pseudomonas aeruginosa [13]) [µg/mL]	MIC (Pseudomonas aeruginosa [14]) [µg/mL]	MIC (Enterococcus faecalis [15]) [µg/mL]	MIC (Escherichia coli [16]) [µg/mL]	MIC (Streptococcus pneumoniae [17]) [µg/mL]	MIC (Pseudomonas aeruginosa [18]) [µg/mL]	MIC (Staphylococcus aureus [19]) [µg/mL]	MIC [20] [µg/mL]	also measured
COc1ccc(CN2CCN(c3cc4c(cc3F)c(=O)c(C(=O)O)cn4C3CC3)CC2)c(Cl)c1OC	4 (≈ 7.75 µM)	32 (≈ 62 µM)	128 (≈ 248 µM)	0.5 (≈ 0.969 µM)	> 128	32 (≈ 62 µM)	> 128	> 128	32 (≈ 62 µM)	32 (≈ 62 µM)	32 (≈ 62 µM)	64 (≈ 124 µM)	64 (≈ 124 µM)	64 (≈ 124 µM)	64 (≈ 124 µM)	32 (≈ 62 µM)	2 (≈ 3.88 µM)	128 (≈ 248 µM)	0.5 (≈ 0.969 µM)	1 (≈ 1.94 µM)	MIC [21]: 32 µg/mL (≈ 62 µM); MIC (Escherichia coli [22]): 1 µg/mL (≈ 1.94 µM); MIC (Pseudomonas aeruginosa [23]): 64 µg/mL (≈ 124 µM); MIC (Escherichia coli [24]): > 128 µg/mL; MIC (Escherichia coli [25]): > 128 µg/mL; MIC (Staphylococcus aureus [26]): 64 µg/mL (≈ 124 µM); MIC [27]: 2 µg/mL (≈ 3.88 µM); MIC (Pseudomonas aeruginosa [28]): 128 µg/mL (≈ 248 µM); MIC (Pseudomonas aeruginosa [29]): 64 µg/mL (≈ 124 µM); MIC (Staphylococcus aureus [30]): 0.5 µg/mL (≈ 0.969 µM); MIC (Staphylococcus aureus [31]): 0.06 µg/mL (≈ 0.116 µM); MIC (Escherichia coli [32]): > 128 µg/mL; MIC (Klebsiella pneumoniae [33]): > 128 µg/mL; MIC (Klebsiella pneumoniae [34]): > 128 µg/mL; MIC (Klebsiella pneumoniae [35]): > 128 µg/mL; MIC (Staphylococcus aureus [36]): 64 µg/mL (≈ 124 µM); MIC (Klebsiella pneumoniae [37]): > 128 µg/mL; MIC (Enterococcus faecalis [38]): 8 µg/mL (≈ 15.5 µM)
COc1cc(CN2CCN(c3cc4c(cc3F)c(=O)c(C(=O)O)cn4C3CC3)CC2)ccc1OCc1ccccc1	16 (≈ 28.7 µM)	32 (≈ 57.4 µM)	> 128	2 (≈ 3.59 µM)	> 128	128 (≈ 230 µM)	> 128	> 128	64 (≈ 115 µM)	32 (≈ 57.4 µM)	32 (≈ 57.4 µM)	32 (≈ 57.4 µM)	32 (≈ 57.4 µM)	32 (≈ 57.4 µM)	64 (≈ 115 µM)	32 (≈ 57.4 µM)	16 (≈ 28.7 µM)	32 (≈ 57.4 µM)	1 (≈ 1.79 µM)	1 (≈ 1.79 µM)	MIC [21]: 32 µg/mL (≈ 57.4 µM); MIC (Escherichia coli [22]): 0.5 µg/mL (≈ 0.897 µM); MIC (Pseudomonas aeruginosa [23]): 32 µg/mL (≈ 57.4 µM); MIC (Escherichia coli [24]): > 128 µg/mL; MIC (Escherichia coli [25]): > 128 µg/mL; MIC (Staphylococcus aureus [26]): > 128 µg/mL; MIC [27]: 16 µg/mL (≈ 28.7 µM); MIC (Pseudomonas aeruginosa [28]): 64 µg/mL (≈ 115 µM); MIC (Pseudomonas aeruginosa [29]): 64 µg/mL (≈ 115 µM); MIC (Staphylococcus aureus [30]): 0.5 µg/mL (≈ 0.897 µM); MIC (Staphylococcus aureus [31]): 2 µg/mL (≈ 3.59 µM); MIC (Escherichia coli [32]): > 128 µg/mL; MIC (Klebsiella pneumoniae [33]): > 128 µg/mL; MIC (Klebsiella pneumoniae [34]): > 128 µg/mL; MIC (Klebsiella pneumoniae [35]): > 128 µg/mL; MIC (Staphylococcus aureus [36]): > 128 µg/mL; MIC (Klebsiella pneumoniae [37]): > 128 µg/mL; MIC (Enterococcus faecalis [38]): 32 µg/mL (≈ 57.4 µM)
COc1cc(CN2CCN(c3cc4c(cc3F)c(=O)c(C(=O)O)cn4C3CC3)CC2)cc(OC)c1	16 (≈ 33.2 µM)	64 (≈ 133 µM)	> 128	0.5 (≈ 1.04 µM)	> 128	> 128	> 128	> 128	128 (≈ 266 µM)	> 128	> 128	> 128	64 (≈ 133 µM)	64 (≈ 133 µM)	> 128	> 128	8 (≈ 16.6 µM)	128 (≈ 266 µM)	1 (≈ 2.08 µM)	4 (≈ 8.31 µM)	MIC [21]: 128 µg/mL (≈ 266 µM); MIC (Escherichia coli [22]): 1 µg/mL (≈ 2.08 µM); MIC (Pseudomonas aeruginosa [23]): 64 µg/mL (≈ 133 µM); MIC (Escherichia coli [24]): > 128 µg/mL; MIC (Escherichia coli [25]): > 128 µg/mL; MIC (Staphylococcus aureus [26]): 128 µg/mL (≈ 266 µM); MIC [27]: 2 µg/mL (≈ 4.15 µM); MIC (Pseudomonas aeruginosa [28]): 128 µg/mL (≈ 266 µM); MIC (Pseudomonas aeruginosa [29]): 64 µg/mL (≈ 133 µM); MIC (Staphylococcus aureus [30]): 1 µg/mL (≈ 2.08 µM); MIC (Staphylococcus aureus [31]): 1 µg/mL (≈ 2.08 µM); MIC (Escherichia coli [32]): > 128 µg/mL; MIC (Klebsiella pneumoniae [33]): > 128 µg/mL; MIC (Klebsiella pneumoniae [34]): > 128 µg/mL; MIC (Klebsiella pneumoniae [35]): > 128 µg/mL; MIC (Staphylococcus aureus [36]): 64 µg/mL (≈ 133 µM); MIC (Klebsiella pneumoniae [37]): > 128 µg/mL; MIC (Enterococcus faecalis [38]): 128 µg/mL (≈ 266 µM)
